Measurements from ChEMBL document CHEMBL3045055, “Synthesis and antifungal activities of carabrol ester derivatives” (J Agric Food Chem, 2012).
≈ marks a conversion by molar mass, not a printed value.

What follows are compounds tested on Colletotrichum lagenaria (assay: Antifungal activity against Colletotrichum lagenaria assessed as inhibition of spore germination at 24 +/- 1 degC for 8 hr (plant disease: on leaf and fruit)).
Assay type: functional, organism-based
Summary of the method: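 C. lagenarium isolate (Accession No. 36199, Agricultural Culture Collection of China) grown 2 weeks at 25 ± 1 °C on PDA. Conidia flooded off with sterile water, filtered through cheesecloth, and suspended in water with 0.1% (v/v) Tween 20 at 1.0 × 10^6 spore/mL by hemocytometer. Samples dissolved in methanol, diluted with sterile water to test solutions; spore germination inhibition read, IC50 derived.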

Row | Compound | IC50
1 | C=C1C(=O)O[C@@H]2C[C@]3(C)C(CCC(C)OC(=O)CCc4c[nH]c5ccccc45)[C@@H]3C[C@H]12 (some centres undefined) [CARABRYL 3-INDOLEPROPIONATE] | 12.8 µg/mL (≈ 30.4 µM)
2 | C=C1C(=O)O[C@@H]2C[C@]3(C)C(CCC(C)OC(=O)CCc4ccccc4)[C@@H]3C[C@H]12 (some centres undefined) [CARABRYL 3-PHENYLPROPANOATE] | 13.2 µg/mL (≈ 34.6 µM)
3 | C=C1C(=O)O[C@@H]2C[C@]3(C)C(CCC(C)OC(=O)c4cnc(C)cn4)[C@@H]3C[C@H]12 (some centres undefined) | 20.5 µg/mL (≈ 55.3 µM)
4 | C=C1C(=O)O[C@@H]2C[C@]3(C)C(CCC(C)OC(=O)c4cccnc4)[C@@H]3C[C@H]12 (some centres undefined) [CARABRYL NICOTINATE] | 8.26 µg/mL (≈ 23.2 µM)
5 | C=C1C(=O)O[C@@H]2C[C@]3(C)C(CCC(C)OC(=O)c4cccc(OC)c4OC)[C@@H]3C[C@H]12 (some centres undefined) [CARABRYL 2,3-DIMETHOXYBENZOATE] | 35.8 µg/mL (≈ 86.3 µM)
6 | C=C1C(=O)O[C@@H]2C[C@]3(C)C(CCC(C)OC(=O)/C=C/c4ccccc4)[C@@H]3C[C@H]12 (some centres undefined) [CARABRYL 3-PHENYLACRYLATE] | 33.2 µg/mL (≈ 87.3 µM)
7 | C=C1C(=O)O[C@@H]2C[C@]3(C)C(CCC(C)OC(=O)c4ccc(OC)c(OC)c4)[C@@H]3C[C@H]12 (some centres undefined) [CARABRYL 3,4-DIMETHOXYBENZOATE] | 33 µg/mL (≈ 79.5 µM)
8 | C=C1C(=O)O[C@@H]2C[C@]3(C)C(CCC(C)OC(=O)c4cccc(OC)c4)[C@@H]3C[C@H]12 (some centres undefined) [CARABRYL 3-METHOXYBENZOATE] | 49.4 µg/mL (≈ 129 µM)
9 | C=C1C(=O)O[C@@H]2C[C@]3(C)C(CCC(C)OC(=O)CCCCCCCCCCC)[C@@H]3C[C@H]12 (some centres undefined) [CARABRYL LAURATE] | 33.6 µg/mL (≈ 77.7 µM)
10 | C=C1C(=O)O[C@@H]2C[C@]3(C)C(CCC(C)OC(=O)c4ccccc4OCC)[C@@H]3C[C@H]12 (some centres undefined) [CARABRYL 2-ETHOXYBENZOATE] | 41.6 µg/mL (≈ 104 µM)
11 | C=C1C(=O)O[C@@H]2C[C@]3(C)C(CCC(C)OC(=O)c4cccc5ccccc45)[C@@H]3C[C@H]12 (stereo partly drawn) [CARABRYL ALPHA-NAPHTHYLCARBOXYLATE] | 23.3 µg/mL (≈ 57.6 µM)
12 | C=C1C(=O)O[C@@H]2C[C@]3(C)C(CCC(C)OC(=O)CC)[C@@H]3C[C@H]12 (some centres undefined) [CARABRYL PROPANOATE] | 23.3 µg/mL (≈ 76 µM)
13 | C=C1C(=O)O[C@@H]2C[C@]3(C)C(CCC(C)OC(=O)CCC)[C@@H]3C[C@H]12 (some centres undefined) [CARABRYL N-BUTYRATE] | 20.8 µg/mL (≈ 65 µM)
14 | C=C1C(=O)O[C@@H]2C[C@]3(C)C(CCC(C)OC(=O)/C=C/C=C/C)[C@@H]3C[C@H]12 (some centres undefined) [CARABRYL 2,4-HEXADIENOATE] | 8.41 µg/mL (≈ 24.4 µM)
15 | C=C1C(=O)O[C@@H]2C[C@]3(C)C(CCC(C)OC(=O)c4ccncc4)[C@@H]3C[C@H]12 (some centres undefined) [CARABRYL ISONICOTINATE] | 4.31 µg/mL (≈ 12.1 µM)
16 | C=C1C(=O)O[C@@H]2C[C@]3(C)C(CCC(C)OC(=O)c4ccc(Br)cc4)[C@@H]3C[C@H]12 (some centres undefined) [CARABRYL 4-BROMOBENZOATE] | 31.3 µg/mL (≈ 72.2 µM)
17 | C=C1C(=O)O[C@@H]2C[C@]3(C)C(CCC(C)OC(=O)c4cccc(F)c4)[C@@H]3C[C@H]12 (some centres undefined) [CARABRYL 3-FLUOROBENZOATE] | 30.4 µg/mL (≈ 81.7 µM)
18 | C=C1C(=O)O[C@@H]2C[C@]3(C)C(CCC(C)OC(=O)c4cccnc4Cl)[C@@H]3C[C@H]12 (some centres undefined) [CARABRYL 2-CHLORONICOTINATE] | 4.62 µg/mL (≈ 11.8 µM)
19 | C=C1C(=O)O[C@@H]2C[C@]3(C)C(CCC(C)OC(=O)Cc4cccc5ccccc45)[C@@H]3C[C@H]12 (stereo partly drawn) [CARABRYL ALPHA-NAPHTHYLACETATE] | 30.3 µg/mL (≈ 72.3 µM)
20 | C=C1C(=O)O[C@@H]2C[C@]3(C)C(CCC(C)OC(=O)c4cccc(Br)c4)[C@@H]3C[C@H]12 (some centres undefined) [CARABRYL 3-BROMOBENZOATE] | 36.7 µg/mL (≈ 84.7 µM)

Row | Compound | IC50
21 | C=C1C(=O)O[C@@H]2C[C@]3(C)C(CCC(C)OC(=O)/C=C/c4ccc([N+](=O)[O-])cc4)[C@@H]3C[C@H]12 (some centres undefined) | 22.8 µg/mL (≈ 53.7 µM)
22 | N#Cc1c(Cl)c(Cl)c(Cl)c(C#N)c1Cl [CHLOROTHALONIL] | 0.87 µg/mL (≈ 3.27 µM)
23 | C=C1C(=O)O[C@@H]2C[C@]3(C)C(CCC(C)OC(=O)CCl)[C@@H]3C[C@H]12 (some centres undefined) [CARABRYL CHLOROACETATE] | 4.51 µg/mL (≈ 13.8 µM)
24 | C=C1C(=O)O[C@@H]2C[C@]3(C)C(CCC(C)OC(=O)c4cccc(Cl)c4)[C@@H]3C[C@H]12 (some centres undefined) [CARABRYL 3-CHLOROBENZOATE] | 26.7 µg/mL (≈ 68.7 µM)
25 | C=C1C(=O)O[C@@H]2C[C@]3(C)C(CCC(C)OC(=O)c4ccccc4OC)[C@@H]3C[C@H]12 (some centres undefined) [CARABRYL 2-METHOXYBENZOATE] | 46.1 µg/mL (≈ 120 µM)
26 | C=C1C(=O)O[C@@H]2C[C@]3(C)C(CCC(C)OC(=O)c4ccc(C(C)C)cc4)[C@@H]3C[C@H]12 (some centres undefined) [CARABRYL 4-ISOPROPYLBENZOATE] | 2.82 µg/mL (≈ 7.11 µM)
27 | C=C1C(=O)O[C@@H]2C[C@]3(C)C(CCC(C)OC(=O)c4ccccc4Br)[C@@H]3C[C@H]12 (some centres undefined) [CARABRYL 2-BROMOBENZOATE] | 29.2 µg/mL (≈ 67.3 µM)
28 | C=C1C(=O)O[C@@H]2C[C@]3(C)C(CCC(C)OC(=O)c4ccc(OC)cc4)[C@@H]3C[C@H]12 (some centres undefined) [CARABRYL 4-METHOXYBENZOATE] | 47.5 µg/mL (≈ 123 µM)
29 | C=C1C(=O)O[C@@H]2C[C@]3(C)C(CCC(C)OC(=O)c4ccccc4I)[C@@H]3C[C@H]12 (some centres undefined) [CARABRYL 2-IODOBENZOATE] | 39 µg/mL (≈ 81.3 µM)
30 | C=C1C(=O)O[C@@H]2C[C@]3(C)C(CCC(C)OC(=O)c4ccc(F)cc4)[C@@H]3C[C@H]12 (some centres undefined) [CARABRYL 4-FLUOROBENZOATE] | 21.2 µg/mL (≈ 57 µM)
31 | C=C1C(=O)O[C@@H]2C[C@]3(C)C(CCC(C)OC(=O)c4ccccc4C)[C@@H]3C[C@H]12 (some centres undefined) [CARABRYL 2-METHYLBENZOATE] | 52.3 µg/mL (≈ 142 µM)
32 | C=C1C(=O)O[C@@H]2C[C@]3(C)C(CCC(C)OC(=O)Cc4ccc(Br)cc4)[C@@H]3C[C@H]12 (some centres undefined) [CARABRYL 4-BROMOPHENYLACETATE] | 44.4 µg/mL (≈ 99.3 µM)
33 | C=C1C(=O)O[C@@H]2C[C@]3(C)C(CCC(C)OC(=O)c4ccc(Cl)cc4)[C@@H]3C[C@H]12 (some centres undefined) [CARABRYL 4-CHLOROBENZOATE] | 31.8 µg/mL (≈ 81.8 µM)
34 | C=C1C(=O)O[C@@H]2C[C@]3(C)C(CCC(C)OC(=O)c4ccc(C#N)cc4)[C@@H]3C[C@H]12 (some centres undefined) [CARABRYL 4-CYANOBENZOATE] | 2.7 µg/mL (≈ 7.12 µM)
35 | C=C1C(=O)O[C@@H]2C[C@]3(C)C(CCC(C)OC(C)=O)[C@@H]3C[C@H]12 (some centres undefined) [CARABRYL ACETATE] | 10.8 µg/mL
36 | C=C1C(=O)O[C@@H]2C[C@]3(C)C(CCC(C)OC(=O)c4cccs4)[C@@H]3C[C@H]12 (some centres undefined) [CARABRYL 2-THIOPHENECARBOXYLATE] | 30.8 µg/mL (≈ 85.5 µM)
37 | C=C1C(=O)O[C@@H]2C[C@]3(C)C(CCC(C)OC(=O)CCCC)[C@@H]3C[C@H]12 (some centres undefined) [CARABRYL N-PENTANOATE] | 31.2 µg/mL (≈ 93.3 µM)
38 | C=C1C(=O)O[C@@H]2C[C@]3(C)C(CCC(C)OC(=O)c4ccc(I)cc4)[C@@H]3C[C@H]12 (some centres undefined) [CARABRYL 4-IODOBENZOATE] | 33.5 µg/mL (≈ 69.7 µM)
39 | C=C1C(=O)O[C@@H]2C[C@]3(C)C(CCC(C)OC(=O)/C=C/c4ccc(OC)c(OC)c4)[C@@H]3C[C@H]12 (some centres undefined) | 25.1 µg/mL (≈ 56.9 µM)
